In ChEMBL document CHEMBL3045648, “Proapoptotic effects of novel pentabromobenzylisothioureas in human leukemia cell lines” (2012):
The source made the active and inactive calls. The rule behind the calls is not given here.

Experiments:
[1] = test system: K562; test: Induction of cell cycle arrest in Homo sapiens (human) K562 cells assessed as decrease in G2/M phase cells after 48 hr by PI-staining based flow cytometric analysis; format: functional
In short: (§1)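 Cells treated 48 h with DMSO solvent controls, washed in cold PBS and fixed in 70% ethanol at −20°C for at least 24 h. Stained 30 min in the dark at room temperature with 50 μg/ml PI and 100 μg/ml RNase in PBS/0.1% Triton X-100. DNA content measured by flow cytometry and phase percentages modelled; mean ± SD, n ≥ 4.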

[2] = test system: K562; test: Induction of cell cycle arrest in Homo sapiens (human) K562 cells assessed as accumulation of G1 phase cells after 48 hr by PI-staining based flow cytometric analysis; format: functional; in short: as §1
[3] = test system: HL-60; test: Induction of apoptosis in Homo sapiens (human) HL60 cells at 5 to 8 uM by annexinV/PI-staining based flow cytometric analysis; format: functional, cell-based; settings: TDE = time-dependent effect
In short: (§2)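 Cells seeded at 2.5 × 10^5 cells/ml in RPMI-1640/10% FBS, treated 24 or 48 h, DMSO solvent controls. Rinsed twice in cold PBS and resuspended at 2 × 10^6 cells/ml in binding buffer. Labelled with annexin V-FITC and PI for 15 min at room temperature in the dark. Flow cytometry within 1 h; mean ± SD, n ≥ 4.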

[4] = test system: HL-60; test: Induction of cell cycle arrest in Homo sapiens (human) HL60 cells assessed as cells accumulation of G1/S phase cells after 48 hr by PI-staining based flow cytometric analysis; format: functional; in short: as §1
[5] = test system: HL-60; test: Induction of cell cycle arrest in Homo sapiens (human) HL60 cells assessed as accumulation of G1 phase cells after 48 hr by PI-staining based flow cytometric analysis; format: functional; in short: as §1
[6] = test system: HL-60; test: Induction of cell cycle arrest in Homo sapiens (human) HL60 cells assessed as decrease in G2/M phase cells after 48 hr by PI-staining based flow cytometric analysis; format: functional; in short: as §1
[7] = test system: K562; test: Induction of apoptosis in Homo sapiens (human) K562 cells from 24 to 48 hr by annexinV/PI-staining based flow cytometric analysis; format: functional, cell-based; in short: as §2
[8] = test system: K562; test: Induction of apoptosis in Homo sapiens (human) K562 cells at 10 to 20 uM by annexinV/PI-staining based flow cytometric analysis; format: functional, cell-based; settings: TDE = time-dependent effect; in short: as §2
[9] = test system: K562; test: Induction of cell cycle arrest in Homo sapiens (human) K562 cells assessed as cells accumulation of G1/S phase cells after 48 hr by PI-staining based flow cytometric analysis; format: functional; in short: as §1
[10] = test system: HL-60; test: Induction of apoptosis in Homo sapiens (human) HL60 cells from 24 to 48 hr by annexinV/PI-staining based flow cytometric analysis; format: functional, cell-based; in short: as §2
[11] = test system: K562; test: Induction of apoptosis in Homo sapiens (human) K562 cells assessed as mitochondrial membrane depolarization at 10 uM after 48 hr by JC-1 staining based flow cytometric analysis (reference value: 6.1 +/- 0.9%); format: functional
[12] = test system: HL-60; test: Induction of apoptosis in Homo sapiens (human) HL60 cells assessed as mitochondrial membrane depolarization at 5 uM after 48 hr by JC-1 staining based flow cytometric analysis (reference value: 7.7 +/- 2.4%); format: functional
[13] = test system: K562; test: Induction of cell cycle arrest in Homo sapiens (human) K562 cells assessed as S phase cells at 20 uM after 48 hr by PI-staining based flow cytometric analysis (reference value: 43.3 +/- 3.4%); format: functional; in short: as §1
[14] = test system: K562; test: Induction of cell cycle arrest in Homo sapiens (human) K562 cells assessed as G2/M phase cells at 20 uM after 48 hr by PI-staining based flow cytometric analysis (reference value: 19.1 +/- 3.9%); format: functional; in short: as §1
[15] = test system: HL-60; test: Induction of apoptosis in Homo sapiens (human) HL60 cells assessed as concentrated chromatin at 8 uM after 48 hr by DAPI/sulforhodamine 101-stainihng based fluorescence micrscopic analysis; format: functional, cell-based
In short: (§3)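 Exponentially growing cells seeded at 2.5 × 10^5 cells/ml, exposed 48 h, DMSO solvent controls. Washed in cold PBS and fixed in 70% ethanol at −20°C for at least 24 h. Stained with 1.0 μg/ml DAPI plus 20 μg/ml sulforhodamine 101. Nuclear morphology scored by fluorescence microscopy.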

[16] = test system: K562; test: Induction of cell cycle arrest in Homo sapiens (human) K562 cells assessed as S phase cells at 10 uM after 48 hr by PI-staining based flow cytometric analysis (reference value: 43.3 +/- 3.4%); format: functional; in short: as §1
[17] = test system: K562; test: Induction of cell cycle arrest in Homo sapiens (human) K562 cells assessed as G1 phase cells at 20 uM after 48 hr by PI-staining based flow cytometric analysis (reference value: 37.6 +/- 3.2 %); format: functional; in short: as §1
[18] = test system: HL-60; test: Induction of apoptosis in Homo sapiens (human) HL60 cells assessed as apoptotic nuclei at 8 uM after 48 hr by DAPI/sulforhodamine 101-stainihng based fluorescence micrscopic analysis; format: functional, cell-based; in short: as §3
[19] = test system: K562; test: Induction of cell cycle arrest in Homo sapiens (human) K562 cells assessed as G1 phase cells at 10 uM after 48 hr by PI-staining based flow cytometric analysis (reference value: 37.6 +/- 3.2 %); format: functional; in short: as §1
[20] = test system: K562; test: Induction of cell cycle arrest in Homo sapiens (human) K562 cells assessed as G2/M phase cells at 10 uM after 48 hr by PI-staining based flow cytometric analysis (reference value: 19.1 +/- 3.9%); format: functional; in short: as §1
[21] = test system: HL-60; test: Induction of apoptosis in Homo sapiens (human) HL60 cells assessed as PARP cleavage at 8 uM after 48 hr by FITC conjugated antiPARP-staining based flow cytometric analysis; format: functional, cell-based
In short: (§4)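 Cells in RPMI-1640 with 10% heat-inactivated FBS, seeded at 2.5 × 10^5 cells/ml and treated from DMSO solution. Controls got the same solvent volume. Harvested 48 h post-treatment and washed twice in PBS. Stained with FITC anti-PARP antibody specific for the 85 kDa cleaved fragment. Flow cytometry reported fluorescence intensity, with negative (M1) and positive (M2) gates.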

[22] = test system: K562; test: Induction of apoptosis in Homo sapiens (human) K562 cells assessed as PARP cleavage at 10 uM after 48 hr by FITC conjugated antiPARP-staining based flow cytometric analysis; format: functional, cell-based; in short: as §4

Row | Compound | Activity [1] | Activity [2] | Activity [3] | Activity [4] | Activity [5] | Activity [6] | Activity [7] | Activity [8] | Activity [9] | Activity [10] | Activity [11] [%] | Activity [12] [%] | other results
1 | Br.N=C(N)SCc1c(Br)c(Br)c(Br)c(Br)c1Br | Dose-dependent effect | Dose-dependent effect | tde | Dose-dependent effect | Dose-dependent effect | Dose-dependent effect | Dose-dependent effect | tde | Dose-dependent effect | Dose-dependent effect | 63.8 | 21.9 | 
2 | Br.C/N=C(/NC)SCc1c(Br)c(Br)c(Br)c(Br)c1Br | Dose-dependent effect | Dose-dependent effect | tde | Dose-dependent effect | Dose-dependent effect | Dose-dependent effect | Dose-dependent effect | tde | Dose-dependent effect | Dose-dependent effect | 77.7 | 93.1 | Activity [13]: 42.5%; Activity [14]: 2.5%; Activity [15]: Active; Activity [16]: 35.5%; Activity [17]: 55%; Activity [18]: Active; Activity [19]: 55.5%; Activity [20]: 9%; Activity [21]: Active
3 | Br.CCNC(=N)SCc1c(Br)c(Br)c(Br)c(Br)c1Br | Dose-dependent effect | Dose-dependent effect | tde | Dose-dependent effect | Dose-dependent effect | Dose-dependent effect | Dose-dependent effect | tde | Dose-dependent effect | Dose-dependent effect | 62.2 | 30.1 | 
4 | Br.CNC(=N)SCc1c(Br)c(Br)c(Br)c(Br)c1Br | Dose-dependent effect | Dose-dependent effect | tde | Dose-dependent effect | Dose-dependent effect | Dose-dependent effect | Dose-dependent effect | tde | Dose-dependent effect | Dose-dependent effect | 81.8 | 24.4 | Activity [22]: Active
5 | Br.C=CCNC(=N)SCc1c(Br)c(Br)c(Br)c(Br)c1Br | Dose-dependent effect | Dose-dependent effect | tde | Dose-dependent effect | Dose-dependent effect | Dose-dependent effect | Dose-dependent effect | tde | Dose-dependent effect | Dose-dependent effect | 60 | 12.8 | 
